Measurements from ChEMBL document CHEMBL5329188, “Design, synthesis, and biological evaluation of 3,3'-diindolylmethane N-linked glycoconjugate as a leishmanial topoisomerase IB inhibitor with reduced cytotoxicity” (RSC Med Chem, 2023).
Activity calls are given as the source filed them. No cut-off for these calls is given here.

Experiments:
Leishmania donovani [1] = test: Antileishmanial activity against Leishmania donovani MHOM/IN/80/Dd8 promastigotes assessed as reduction in promastigotes viability incubated for 24 hrs by resazurin-based alamar blue dye assay; type: functional, organism-based; details: MHOM/IN/80/Dd8, 24 h
Summary of the method: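 L. donovani DD8 promastigotes, exponential phase, in M199 with 10% heat-inactivated FBS at 24 ± 1 °C, 5×10^6 cells per well. Exposed 24 h to 100, 50, 25, 12.5 and 6.25 μM (1 mM DMSO stocks). Viability read with resazurin (Alamar Blue, 20 μg ml^-1 final), excitation 550 nm and emission 590 nm. Amphotericin B standard. IC50 from curve fit; mean ± SD of three independent experiments.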

J774.A1 [2] = test: Cytotoxicity against mouse J774.A1 cells assessed as reduction in viability at 50 uM incubated for 20 hrs by MTT assay; type: toxicity, cell-based; details: j774.a1, 20 h
Summary of the method: (§1)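 J774A.1 murine macrophages in DMEM, 2×10^4 cells per well, adhered overnight. Treated in triplicate at 100, 50, 30, 20 and 10 μM with 0.1% final DMSO (DMSO negative control, amphotericin B positive control) for 20 h. MTT (2.5 mg ml^-1 in PBS) added for 4 h at 37 °C, formazan dissolved in DMSO, OD 570 nm. CC50 from curve fit; mean ± SD of three independent experiments.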

J774.A1 [3] = test: Cytotoxicity against mouse J774.A1 cells assessed as reduction in viability at 30 uM incubated for 20 hrs by MTT assay; type: toxicity, cell-based; details: j774.a1, 20 h; summary of the method: as §1
J774.A1 [4] = test: Cytotoxicity against mouse J774.A1 cells assessed as reduction in viability at 20 uM incubated for 20 hrs by MTT assay; type: toxicity, cell-based; details: j774.a1, 20 h; summary of the method: as §1
J774.A1 [5] = test: Cytotoxicity against mouse J774.A1 cells assessed as reduction in viability at 10 uM incubated for 20 hrs by MTT assay; type: toxicity, cell-based; details: j774.a1, 20 h; summary of the method: as §1
[6] = Cytotoxicity against mouse J774.A1 cells assessed as reduction in viability incubated for 20 hrs by MTT assay; type: toxicity, cell-based; summary of the method: as §1
Leishmania donovani [7] = test: Inhibition of recombinant Leishmania donovani DNA topoisomerase IB mediated relaxation activity expressed in Escherichia coli BL21 (DE3) cells using supercoiled pHOT1 DNA as substrate at 500 uM incubated for 25 mins by EtBr staining based agarose gel electrophoresis analysis
Summary of the method: (§2)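 His-tagged LdTopILS expressed from pET16b plasmids in E. coli BL21(DE3) (0.5 mM IPTG, 22 °C, 12 h) and Ni-NTA purified. Enzyme mixed with supercoiled pHOT1 at 3:1 molar ratio in 25 mM Tris-Cl pH 7.5, 5% glycerol, 50 mM KCl, 0.5 mM DTT, 10 mM MgCl2, 30 μg ml^-1 BSA for 25 min at 37 °C. Controls: CPT 60 μM and DMSO 4% v/v. Products run on 1% agarose, EtBr stained, relaxed vs supercoiled quantified.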

Leishmania donovani [8] = test: Inhibition of recombinant Leishmania donovani DNA topoisomerase IB mediated relaxation activity expressed in Escherichia coli BL21 (DE3) cells using supercoiled pHOT1 DNA as substrate at 500 uM incubated for 25 mins by EtBr staining based agarose gel electrophoresis analysis relative to control; summary of the method: as §2
Leishmania donovani [9] = test: Inhibition of recombinant Leishmania donovani DNA topoisomerase IB mediated relaxation activity expressed in Escherichia coli BL21 (DE3) cells using supercoiled pHOT1 DNA as substrate at 400 uM incubated for 25 mins by EtBr staining based agarose gel electrophoresis analysis relative to control; summary of the method: as §2
Leishmania donovani [10] = test: Inhibition of recombinant Leishmania donovani DNA topoisomerase IB mediated relaxation activity expressed in Escherichia coli BL21 (DE3) cells using supercoiled pHOT1 DNA as substrate at 60 uM incubated for 25 mins by EtBr staining based agarose gel electrophoresis analysis
Summary of the method: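 LdTopILS was co-expressed from pET16bLdTOP1L and pET16bLdTOP1S in E. coli BL21(DE3), induced with 0.5 mM IPTG at OD600 0.6 for 12 h at 22 °C, and Ni-NTA purified. Enzyme and supercoiled pHOT1 (3:1 molar) ran 25 min at 37 °C in 25 mM Tris-Cl pH 7.5, 5% glycerol, 50 mM KCl, 0.5 mM DTT, 10 mM MgCl2, 30 µg/ml BSA. DMSO 4% v/v was the solvent control. Relaxed versus supercoiled bands were quantified on 1% agarose with EtBr.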

Q: Which IC50 (Leishmania donovani [1]) does the source give for `Cc1ccc(C(c2c[nH]c3ccccc23)c2c[nH]c3ccccc23)cc1` here?
A: 54.3 µM

Q: Which results are given for `Fc1ccc(C(c2c[nH]c3ccccc23)c2c[nH]c3ccccc23)cc1`?
A: IC50 (Leishmania donovani [1]): 36.2 µM; Activity (J774.A1 [2]): 15.89%; Activity (J774.A1 [3]): 19.81%; Activity (J774.A1 [4]): 20.05%; Activity (J774.A1 [5]): 26.23%; CC50 at 20 h [6]: 5.71 µM; inhibition (Leishmania donovani [7]): inactive

Q: With `Brc1ccc(C(c2c[nH]c3ccc(Br)cc23)c2c[nH]c3ccc(Br)cc23)cc1` as the molecule, how does the IC50 (Leishmania donovani [1]) read?
A: > 100 µM

Q: With `CSc1ccc(C(c2c[nH]c3ccc(Br)cc23)c2c[nH]c3ccc(Br)cc23)cc1` as the molecule, how does the IC50 (Leishmania donovani [1]) read?
A: > 100 µM

Q: For `Clc1ccc2c(C(c3ccc(Br)cc3)c3c[nH]c4cc(Cl)ccc34)c[nH]c2c1`, which IC50 (Leishmania donovani [1]) is on record?
A: 74.3 µM

Q: Which inhibition (Leishmania donovani [8]) does the source give for `CC(=O)OC[C@H]1O[C@@H](n2ccc3cc(Br)ccc32)[C@H](OC(C)=O)[C@@H](OC(C)=O)[C@@H]1OC(C)=O` here?
A: > 90%

Q: With `Fc1ccc(C(c2c[nH]c3ccc(Br)cc23)c2c[nH]c3ccc(Br)cc23)cc1` as the molecule, how does the IC50 (Leishmania donovani [1]) read?
A: 34.8 µM

Q: What about the Activity (J774.A1 [2]) of the same molecule?
A: 21.73%

Q: And the Activity (J774.A1 [3])?
A: 30.34%

Q: What about the Activity (J774.A1 [4]) of the same molecule?
A: 34.28%

Q: What about the Activity (J774.A1 [5]) of the same molecule?
A: 39.59%

Q: And the CC50 at 20 h [6]?
A: 4.45 µM

Q: And the inhibition (Leishmania donovani [7])?
A: inactive

Q: With `COc1ccc(C(c2c[nH]c3ccccc23)c2c[nH]c3ccccc23)cc1` as the molecule, how does the IC50 (Leishmania donovani [1]) read?
A: 54.9 µM

Q: With `Brc1ccc(C(c2c[nH]c3ccccc23)c2c[nH]c3ccccc23)cc1` as the molecule, how does the IC50 (Leishmania donovani [1]) read?
A: 47 µM

Q: What about the inhibition (Leishmania donovani [7]) of the same molecule?
A: inactive

Q: With `Fc1ccc2[nH]cc(C(c3ccc(Cl)cc3)c3c[nH]c4ccc(F)cc34)c2c1` as the molecule, how does the IC50 (Leishmania donovani [1]) read?
A: 31.4 µM

Q: And the Activity (J774.A1 [2])?
A: 26.14%

Q: And the Activity (J774.A1 [3])?
A: 32.04%

Q: And the Activity (J774.A1 [4])?
A: 33.53%

Q: And the Activity (J774.A1 [5])?
A: 40.15%

Q: What about the CC50 at 20 h [6] of the same molecule?
A: 4.51 µM

Q: What about the inhibition (Leishmania donovani [7]) of the same molecule?
A: inactive

Q: Which IC50 (Leishmania donovani [1]) does the source give for `O=[N+]([O-])c1ccc(C(c2c[nH]c3ccc(Br)cc23)c2c[nH]c3ccc(Br)cc23)cc1` here?
A: 48.5 µM

Q: For `OC[C@H]1O[C@@H](n2ccc3cc(Br)ccc32)[C@H](O)[C@@H](O)[C@@H]1O`, which inhibition (Leishmania donovani [8]) is on record?
A: > 90%

Q: Which IC50 (Leishmania donovani [1]) does the source give for `OC[C@H]1O[C@@H](n2cc(C(c3ccc(F)cc3)c3cn([C@@H]4O[C@H](CO)[C@@H](O)[C@@H](O)[C@H]4O)c4ccc(Br)cc34)c3cc(Br)ccc32)[C@H](O)[C@H](O)[C@@H]1O` (some centres undefined) here?
A: 27.9 µM

Q: And the Activity (J774.A1 [2])?
A: 69.77%

Q: What about the Activity (J774.A1 [3]) of the same molecule?
A: 70.11%

Q: And the Activity (J774.A1 [4])?
A: 81.05%

Q: And the Activity (J774.A1 [5])?
A: 96.25%

Q: And the CC50 at 20 h [6]?
A: 89.2 µM

Q: And the inhibition (Leishmania donovani [8])?
A: 100%

Q: What about the inhibition (Leishmania donovani [9]) of the same molecule?
A: 100%

Q: Which IC50 (Leishmania donovani [1]) does the source give for `Fc1ccc(C(c2c[nH]c3cc(Cl)ccc23)c2c[nH]c3cc(Cl)ccc23)cc1` here?
A: > 100 µM

Q: With `C[C@@H]1[C@H](O)[C@@H](C)/C=C/C=C/C=C/C=C/C=C/C=C/C=C/[C@H](O[C@@H]2O[C@H](C)[C@@H](O)[C@H](N)[C@@H]2O)C[C@@H]2O[C@](O)(C[C@@H](O)C[C@@H](O)[C@H](O)CC[C@@H](O)C[C@@H](O)CC(=O)O[C@H]1C)C[C@H](O)[C@H]2C(=O)O` [AMPHOTERICIN B] as the molecule, how does the IC50 (Leishmania donovani [1]) read?
A: 0.4 µM

Q: For `CSc1ccc(C(c2c[nH]c3ccccc23)c2c[nH]c3ccccc23)cc1`, which IC50 (Leishmania donovani [1]) is on record?
A: > 100 µM

Q: Which IC50 (Leishmania donovani [1]) does the source give for `O=[N+]([O-])c1ccc(C(c2c[nH]c3cc(Cl)ccc23)c2c[nH]c3cc(Cl)ccc23)cc1` here?
A: 48.4 µM

Q: For `Clc1ccc(C(c2c[nH]c3ccccc23)c2c[nH]c3ccccc23)cc1`, which IC50 (Leishmania donovani [1]) is on record?
A: 57.1 µM

Q: With `CC[C@@]1(O)C(=O)OCc2c1cc1n(c2=O)Cc2cc3ccccc3nc2-1` as the molecule, how does the inhibition (Leishmania donovani [10]) read?
A: Active

Q: Which IC50 (Leishmania donovani [1]) does the source give for `COc1ccc(C(c2c[nH]c3ccc(Br)cc23)c2c[nH]c3ccc(Br)cc23)cc1` here?
A: > 100 µM

Q: Which IC50 (Leishmania donovani [1]) does the source give for `O=[N+]([O-])c1ccc(C(c2c[nH]c3ccccc23)c2c[nH]c3ccccc23)cc1` here?
A: > 100 µM

Q: With `CC(=O)OC[C@H]1O[C@@H](n2cc(C(c3ccc(F)cc3)c3cn([C@@H]4O[C@H](COC(C)=O)[C@@H](OC(C)=O)[C@H](OC(C)=O)[C@H]4OC(C)=O)c4ccc(Br)cc34)c3cc(Br)ccc32)[C@H](OC(C)=O)[C@@H](OC(C)=O)[C@@H]1OC(C)=O` as the molecule, how does the IC50 (Leishmania donovani [1]) read?
A: 29.1 µM

Q: What about the inhibition (Leishmania donovani [8]) of the same molecule?
A: 100%

Q: What about the inhibition (Leishmania donovani [9]) of the same molecule?
A: 100%

Q: For `Cc1ccc(C(c2c[nH]c3ccc(Br)cc23)c2c[nH]c3ccc(Br)cc23)cc1`, which IC50 (Leishmania donovani [1]) is on record?
A: 59.2 µM

Q: Which IC50 (Leishmania donovani [1]) does the source give for `Clc1ccc(C(c2c[nH]c3cc(Cl)ccc23)c2c[nH]c3cc(Cl)ccc23)cc1` here?
A: 53.2 µM

Q: With `Clc1ccc(C(c2c[nH]c3ccc(Br)cc23)c2c[nH]c3ccc(Br)cc23)cc1` as the molecule, how does the IC50 (Leishmania donovani [1]) read?
A: 41.8 µM

Q: And the inhibition (Leishmania donovani [7])?
A: inactive
